Type in all cases: functional
The subject of experiment [1] is A549. As to the kind of experiment: Growth inhibition of human A549 cells after 72 hrs by SRB assay. To be noted: A549, 72 h. In a few lines: (§1)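 Cell lines kept in RPMI with 10% FCS, 2 mM L-glutamine, penicillin/streptomycin at 37 °C, 5% CO2. Exposure 72 h to 10 concentrations from 10 to 0.0026 μg/mL. Cells fixed in 1% glutaraldehyde, stained with 0.4% SRB for 30 min, dye extracted in 10 mM Trizma base, absorbance read at 490 nm. GI50 from triplicate dose-response cultures by NCI algorithm; mean ± SD of three independent experiments.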

Experiment [2] relates to HT-29. As to the kind of experiment: Growth inhibition of human HT-29 cells after 72 hrs by SRB assay. To be noted: HT-29, 72 h. The procedure, abridged: as §1
For orientation: The SRB assay estimates cell density from bound dye.

The subject of experiment [3] is SK-BR-3. In words: Growth inhibition of human SKBR3 cells after 72 hrs by SRB assay. To be noted: SK-BR-3, 72 h. The procedure, abridged: as §1

Structures can show the parent of a compound that is named as a salt.

What is called GI50 is the concentration that inhibits growth by half. A lower GI50 goes with greater sensitivity of the cells. As for `COc1cc([C@@H]2c3cc4c(cc3[C@](O)(C(O)(c3ccccc3)c3ccccc3)[C@H]3COC(=O)[C@H]23)OCO4)cc(OC)c1OC`, the GI50 in experiment [1] is 376 nM; in experiment [2], 281 nM; in experiment [3], 313 nM.

Take `COc1cccc2c1C(=O)c1c(O)c3c(c(O)c1C2=O)C[C@@](O)(C(=O)CO)C[C@@H]3O[C@H]1C[C@H](N)[C@H](O)[C@H](C)O1` [DOXORUBICIN HYDROCHLORIDE]: the GI50 in experiment [1] turned out to be 60.3 nM; in experiment [2], 153 nM; in experiment [3] it was 65.5 nM.

Turning to `COc1cc([C@@H]2c3cc4c(cc3C(=C(C)C)[C@H]3COC(=O)[C@@H]23)OCO4)cc(OC)c1OC`, the GI50 in experiment [1] came to 6440 nM; in experiment [2], 8280 nM; in experiment [3], 3780 nM.

In the case of `COc1cc([C@@H]2c3cc4c(cc3[C@@]3(OC(C)(C)O[C@@H]3C)[C@H]3COC(=O)[C@H]23)OCO4)cc(OC)c1OC`, the GI50 in experiment [1] is 6220 nM; in experiment [2], 5230 nM; in experiment [3] it was 5870 nM.

In the case of `COc1cc([C@@H]2c3cc4c(cc3[C@@](O)(C(C)(C)O)[C@H]3COC(=O)[C@H]23)OCO4)cc(OC)c1OC`, the GI50 in experiment [1] came to 1480 nM; in experiment [2], 659 nM; in experiment [3], 511 nM.

As to `COc1cc([C@@H]2c3cc4c(cc3/C(=C(/C)C(C)C)[C@H]3COC(=O)[C@@H]23)OCO4)cc(OC)c1OC`, the values for the GI50 in experiment [1], in experiment [2] and in experiment [3] were 7700 nM, 10200 nM and 4530 nM, respectively.

As for `COc1cc([C@@H]2c3cc4c(cc3[C@@](O)(C3(O)CCCCC3)[C@H]3COC(=O)[C@H]23)OCO4)cc(OC)c1OC`, the results for the GI50 in experiment [1], in experiment [2] and in experiment [3] were 547 nM, 859 nM and 610 nM, respectively.

As to `COc1cc([C@@H]2c3cc4c(cc3[C@](O)([C@H](O)C3CC=CCC3)[C@H]3COC(=O)[C@H]23)OCO4)cc(OC)c1OC` (some centres not stated), the GI50 is 2030 nM in experiment [1], 2510 nM in experiment [2] and 2430 nM in experiment [3].

In the case of `CCC[C@@H](O)[C@@]1(O)c2cc3c(cc2[C@@H](c2cc(OC)c(OC)c(OC)c2)[C@H]2C(=O)OC[C@@H]21)OCO3`, the GI50 in experiment [1] amounted to 279 nM; in experiment [2] it was 404 nM; in experiment [3], 288 nM.

In the case of `COc1cc([C@@H]2c3cc4c(cc3[C@@H](O)[C@H]3COC(=O)[C@H]23)OCO4)cc(OC)c1OC` [EPIPODOPHYLLOTOXIN], the GI50 in experiment [1] and in experiment [2] was 60 nM in each case.

Consider `COc1cc([C@@H]2c3cc4c(cc3[C@](O)(C3(O)CCSCC3)[C@H]3COC(=O)[C@@H]23)OCO4)cc(OC)c1OC`, for which the GI50 in experiment [1] amounted to 3320 nM; in experiment [2], 2620 nM; in experiment [3], 1780 nM.

Take `COc1ccc([C@@](C)(O)[C@@]2(O)c3cc4c(cc3[C@@H](c3cc(OC)c(OC)c(OC)c3)[C@H]3C(=O)OC[C@@H]32)OCO4)cc1OC`: the GI50 in experiment [1] amounted to 2620 nM; in experiment [2], 4750 nM; in experiment [3] it was 4990 nM.

For the compound `COc1cc([C@@H]2c3cc4c(cc3[C@](O)([C@@](C)(O)C(C)C)[C@H]3COC(=O)[C@H]23)OCO4)cc(OC)c1OC`, the GI50 in experiment [1] was 1150 nM; in experiment [2], 1730 nM; in experiment [3], 1030 nM.

As to `COc1cc([C@@H]2c3cc4c(cc3[C@@]3(OC(C)(C)O[C@H]3C)[C@H]3COC(=O)[C@H]23)OCO4)cc(OC)c1OC`, the results for the GI50 in experiment [1], in experiment [2] and in experiment [3] were 6020 nM, 6560 nM and 6140 nM, respectively.

Turning to `COc1cc([C@@H]2c3cc4c(cc3[C@](O)([C@](C)(O)C(C)C)[C@H]3COC(=O)[C@H]23)OCO4)cc(OC)c1OC`, the GI50 is 254 nM in experiment [1], 204 nM in experiment [2] and 181 nM in experiment [3].

On to `COc1cc([C@@H]2c3cc4c(cc3[C@@](O)(C(O)(c3ccccc3)c3ccccc3)[C@H]3COC(=O)[C@H]23)OCO4)cc(OC)c1OC`, for which the GI50 in experiment [1] amounted to 874 nM; in experiment [2], 528 nM; in experiment [3], 524 nM.

For the origin of these results see ChEMBL document CHEMBL2163197, “Synthesis and antimitotic and tubulin interaction profiles of novel pinacol derivatives of podophyllotoxins” (2012).
